What was measured:
[1] = target: T1, UDP-glucuronosyltransferase 1A9 (Homo sapiens, UniProt O60656); experiment: Drug metabolism assessed as human UGT1A9-mediated N-glucuronide-triclocarban formation expressed in baculovirus infected insect sf9 cells incubated for 5 mins prior to UDPGA addition measured after 30 mins by LC-ESI-MS analysis; type: ADME; details: sf9, 0.5 h
T1 sequence (O60656 whole entry): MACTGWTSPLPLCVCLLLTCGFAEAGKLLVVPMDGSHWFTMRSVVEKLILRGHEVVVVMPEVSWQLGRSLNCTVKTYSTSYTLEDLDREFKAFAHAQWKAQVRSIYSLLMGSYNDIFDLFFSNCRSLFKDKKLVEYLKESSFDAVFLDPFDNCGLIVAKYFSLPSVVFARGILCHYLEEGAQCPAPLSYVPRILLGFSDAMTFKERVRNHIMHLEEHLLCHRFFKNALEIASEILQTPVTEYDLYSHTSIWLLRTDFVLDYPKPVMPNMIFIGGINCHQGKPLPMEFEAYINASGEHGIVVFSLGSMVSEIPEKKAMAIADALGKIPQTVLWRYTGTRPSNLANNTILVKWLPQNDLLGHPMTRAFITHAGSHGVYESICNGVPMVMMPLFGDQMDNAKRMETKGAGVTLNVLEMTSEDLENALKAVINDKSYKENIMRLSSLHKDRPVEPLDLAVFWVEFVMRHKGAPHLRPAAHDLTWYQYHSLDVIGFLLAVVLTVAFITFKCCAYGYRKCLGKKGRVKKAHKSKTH
In short: (§1)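 TCC was incubated at 10 µM (2% DMSO) in 100 mM phosphate pH 7.4 with alamethicin-treated microsomes or Supersomes, 10 mM MgCl2 and 10 mM saccharolactone. After 5 min pre-incubation at 37 °C, UDPGA was added to start the reaction. Protein was raised up to 2 mg/mL. Samples were quenched in ACN with 1 µM DCC internal standard, centrifuged, and N-glucuronides detected by LC-ESI-MS/MS in SRM mode.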

[2] = Drug metabolism in B6C3F1 mouse liver microsomes assessed as N'-glucuronide-triclocarban formation incubated for 5 mins prior to UDPGA addition measured after 30 mins by LC-UV-ESI-MS/MS analysis; type: ADME; details: 0.5 h; in short: as §1
[3] = target: T2, UDP-glucuronosyltransferase 2B4 (Homo sapiens, UniProt P06133); experiment: Drug metabolism assessed as human UGT2B4-mediated N-glucuronide-triclocarban formation expressed in baculovirus infected insect sf9 cells incubated for 5 mins prior to UDPGA addition measured after 5 to 30 mins by LC-UV analysis; type: ADME
T2 sequence (P06133 whole entry): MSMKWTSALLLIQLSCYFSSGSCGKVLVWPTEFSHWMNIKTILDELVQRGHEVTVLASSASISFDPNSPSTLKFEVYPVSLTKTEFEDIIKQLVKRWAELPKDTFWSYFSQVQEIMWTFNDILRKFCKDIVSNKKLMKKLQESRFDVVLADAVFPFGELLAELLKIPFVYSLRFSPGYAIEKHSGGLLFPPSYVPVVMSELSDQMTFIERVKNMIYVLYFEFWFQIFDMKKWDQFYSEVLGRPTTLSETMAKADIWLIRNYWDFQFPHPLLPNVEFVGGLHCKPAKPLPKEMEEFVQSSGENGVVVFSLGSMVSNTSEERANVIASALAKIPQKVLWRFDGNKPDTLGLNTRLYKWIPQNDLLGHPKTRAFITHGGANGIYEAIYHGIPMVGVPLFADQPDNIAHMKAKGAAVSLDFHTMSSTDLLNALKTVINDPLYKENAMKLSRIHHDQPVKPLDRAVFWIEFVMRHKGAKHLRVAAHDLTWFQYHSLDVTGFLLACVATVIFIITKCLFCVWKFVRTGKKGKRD
In short: (§2)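 Microsomes or UGT Supersomes (5 µg protein) were held 15 min on ice with alamethicin in 100 mM potassium phosphate pH 7.4. TCC was added at 10 µM (2% DMSO) with 10 mM MgCl2 and 10 mM saccharolactone, pre-warmed 5 min at 37 °C, then started with UDPGA. Samples at 5, 10, 15 and 30 min were quenched in ACN. Product was read by LC-UV at 265 nm; rate came from regression over time, three incubations.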

[4] = target: T3, UDP-glucuronosyltransferase 2B17 (Homo sapiens, UniProt O75795); experiment: Drug metabolism assessed as human UGT2B17-mediated N-glucuronide-triclocarban formation expressed in baculovirus infected insect sf9 cells incubated for 5 mins prior to UDPGA addition measured after 5 to 30 mins by LC-UV analysis; type: ADME; in short: as §2
T3 sequence (O75795 whole entry): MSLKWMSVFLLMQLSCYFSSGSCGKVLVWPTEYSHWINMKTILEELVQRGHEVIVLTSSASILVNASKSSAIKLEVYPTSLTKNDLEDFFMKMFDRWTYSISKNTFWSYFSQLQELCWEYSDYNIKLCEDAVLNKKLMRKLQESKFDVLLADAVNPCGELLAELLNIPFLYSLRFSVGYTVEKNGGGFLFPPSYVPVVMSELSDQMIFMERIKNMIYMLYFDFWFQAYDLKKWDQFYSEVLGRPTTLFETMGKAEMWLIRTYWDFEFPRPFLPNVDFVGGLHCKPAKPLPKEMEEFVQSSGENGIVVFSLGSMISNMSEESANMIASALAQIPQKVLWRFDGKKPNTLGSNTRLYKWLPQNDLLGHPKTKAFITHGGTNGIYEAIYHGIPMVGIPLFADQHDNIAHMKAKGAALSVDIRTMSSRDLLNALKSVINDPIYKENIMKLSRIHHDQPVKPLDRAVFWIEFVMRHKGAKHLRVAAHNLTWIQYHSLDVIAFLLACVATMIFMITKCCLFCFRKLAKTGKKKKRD

[5] = Drug metabolism in cynomolgus monkey liver microsomes assessed as N'-glucuronide-triclocarban formation incubated for 5 mins prior to UDPGA addition measured after 30 mins by LC-UV-ESI-MS/MS analysis; type: ADME, Macaca fascicularis; details: 0.5 h; in short: as §1
[6] = target: T4, UDP-glucuronosyltransferase 1A1 (Homo sapiens, UniProt P22309); experiment: Drug metabolism assessed as human UGT1A1-mediated N-glucuronide-triclocarban formation expressed in baculovirus infected insect sf9 cells incubated for 5 mins prior to UDPGA addition measured after 5 to 30 mins by LC-UV analysis; type: ADME; in short: as §2
T4 sequence (P22309 whole entry): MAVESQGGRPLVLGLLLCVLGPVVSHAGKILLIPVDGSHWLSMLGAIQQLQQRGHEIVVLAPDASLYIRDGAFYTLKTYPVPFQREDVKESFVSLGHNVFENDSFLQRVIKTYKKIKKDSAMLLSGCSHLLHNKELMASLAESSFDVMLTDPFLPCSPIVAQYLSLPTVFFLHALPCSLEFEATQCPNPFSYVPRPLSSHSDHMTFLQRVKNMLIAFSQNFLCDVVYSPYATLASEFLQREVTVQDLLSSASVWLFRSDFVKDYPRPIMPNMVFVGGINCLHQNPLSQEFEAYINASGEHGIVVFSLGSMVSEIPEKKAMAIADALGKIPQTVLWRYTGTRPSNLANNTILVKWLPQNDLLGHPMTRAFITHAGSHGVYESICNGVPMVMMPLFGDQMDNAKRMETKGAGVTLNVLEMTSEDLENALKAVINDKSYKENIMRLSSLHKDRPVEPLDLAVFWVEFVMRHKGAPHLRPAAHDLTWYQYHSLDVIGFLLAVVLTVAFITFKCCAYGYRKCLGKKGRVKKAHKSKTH

Measured: Drug metabolism

O=C(Nc1ccc(Cl)cc1)Nc1ccc(Cl)c(Cl)c1 [TRICLOCARBAN]
metabolite_not_detected: [3] | [4] | [6]
metabolite_detected: [1] | [2] | [5]

From ChEMBL document CHEMBL3525967, “In vitro glucuronidation of the antibacterial triclocarban and its oxidative metabolites” (Drug Metab Dispos, 2012)
